Experimental data published in paper PMC8164216 (Pharmaceutical research, 2019).
Several values for one entry are separate records, joined by “and”; a condition that tells them apart may be missing. Equal entries are not always repeated. Marks after values point to notes of the source that are not given here.

Experiments:
[1] = breast tumor xenograft study; cited from earlier work
[2] = test system: MCT1; conditions: murine 4T1 cells; cited from earlier work
[3] = target: T1, MCT1 (Mus musculus, UniProt P53986); assay: Full TMDD model; format: in vivo, Female BALB/c mice
T1 sequence (P53986 1-493): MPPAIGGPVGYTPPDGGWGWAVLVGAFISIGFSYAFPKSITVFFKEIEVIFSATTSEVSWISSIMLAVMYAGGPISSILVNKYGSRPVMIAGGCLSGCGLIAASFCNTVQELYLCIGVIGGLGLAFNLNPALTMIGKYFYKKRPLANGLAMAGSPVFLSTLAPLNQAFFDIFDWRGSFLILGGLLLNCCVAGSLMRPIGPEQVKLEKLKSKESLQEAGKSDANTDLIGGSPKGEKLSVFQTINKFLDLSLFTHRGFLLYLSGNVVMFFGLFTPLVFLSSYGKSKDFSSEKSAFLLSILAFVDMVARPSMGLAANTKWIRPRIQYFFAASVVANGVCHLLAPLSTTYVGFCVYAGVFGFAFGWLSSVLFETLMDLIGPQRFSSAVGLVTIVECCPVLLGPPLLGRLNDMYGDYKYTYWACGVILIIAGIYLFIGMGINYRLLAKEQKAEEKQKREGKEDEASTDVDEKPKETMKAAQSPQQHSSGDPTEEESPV
T1 sequence (P18572 140-389 partner limits assumed): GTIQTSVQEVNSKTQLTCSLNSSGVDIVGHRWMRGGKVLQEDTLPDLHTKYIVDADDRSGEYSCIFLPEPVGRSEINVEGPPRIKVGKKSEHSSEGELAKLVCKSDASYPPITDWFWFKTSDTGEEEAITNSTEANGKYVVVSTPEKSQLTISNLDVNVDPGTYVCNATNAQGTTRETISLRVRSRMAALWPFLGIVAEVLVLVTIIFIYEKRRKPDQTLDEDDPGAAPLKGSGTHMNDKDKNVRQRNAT

[4] = Compartmental PK modeling with enterohepatic cycling and M-M elimination; format: in vivo, Female BALB/c mice; conditions: for Vp: simultaneous fit of IV and oral data; for Vmax / Km: M-M elimination; for CLb: clearance to bile compartment; for Km: female, BALB/c, mouse, plasma, other: intravenous and oral, fitted simultaneously
Outline: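 Female BALB/c mice (18–20 g) got the test compound in 20% w/v cyclodextrin in normal saline, by tail-vein IV (10, 50, 100 mg/kg) or oral gavage (100 mg/kg). Terminal cardiac blood (isoflurane, lithium heparin; n = 3–4/time point) was taken to 24 h, and plasma was assayed by LC/MS/MS. Naïve-pooled IV and oral data were fitted together by maximum likelihood to enterohepatic-cycling models with lag time and Michaelis-Menten elimination.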

[5] = Pharmacokinetic study in mice, non-compartmental analysis; format: in vivo, Female BALB/c mice
Outline: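 Mice were dosed IV by tail vein (10, 50, 100 mg/kg) or by oral gavage (100 mg/kg), in 20% w/v cyclodextrin-saline. Plasma from terminal cardiac puncture (n = 3–4/time point; 15 min–24 h IV, 10 min–24 h oral) was quantified by LC/MS/MS (LLOQ 0.15 ng/mL). Naïve-pooled non-compartmental analysis assumed 19 g body weight. AUC was by trapezoidal method, extrapolated to infinity. Fold change is relative to the 10 mg/kg IV dose.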

[6] = Compartmental PK modeling, full TMDD model; format: in vivo, Female BALB/c mice
[7] = test system: MCT2; conditions: to a lesser extent than MCT1; cited from earlier work
[8] = target: MCT1; conditions: cited from earlier work
[9] = female, BALB/c, mouse, plasma, iv, 10 mg/kg
[10] = female, BALB/c, mouse, plasma, iv, 50 mg/kg
[11] = female, BALB/c, mouse, plasma, iv, 100 mg/kg
[12] = female, BALB/c, mouse, plasma, po, 100 mg/kg

kon ([3]; Model C, converted based on the molecular weight): 6.21 ± 5.92 (95. 3) μM^−1 h^−1
koff ([3]; mouse): 0.00641 s⁻¹
CLd ([4]; Model A): 0.332 ± 0.064 (19.3) ml/h
F ([4]; Model A): 1.00 ± 0.003 (0.32)
ka ([4]; Model A): 3.39 ± 1.11 (32.7) h^−1
Vp ([4]; Model A (EHC model)): 48.6 ± 5.86 (12.1) ml
Vmax ([4]; Model A): 26.4 ± 8.30 (31.7) μg/h
CLb ([4]; Model A): 0.529 ± 0.074 (13.9) ml/h
ko ([4]; Model A, first-order rate constant of release from bile): 0.0015 ± 0.0004 ^a (29.0) h^−1
Tlag ([4]; Model A, fixed in final estimation): 5.92 (Fixed) h
CLd ([4]; Model B): 0.023 ± 0.003 (11.1) ml/h
F ([4]; Model B): 0.998 ± 0.003 (0.31)
ka ([4]; Model B): 5.13 ± 1.98 (38.6) h^−1
Vp ([4]; Model B (simplified EHC model)): 55.8 ± 5.20 (9.35) ml
Tlag.iv ([4]; Model B, IV): 6.00 ± 0.0006 (0.01) h
Vmax ([4]; Model B): 411 ± 42.0 (10.3) μg/h
CLb ([4]; Model B): 0.178 ± 0.019 (10.8) ml/h
Tlag.po ([4]; Model B, oral): 5.90 ± 0.06 (1.05) h
ko ([4]; Model B, zero-order rate constant of release from bile): 0.386 ± 0.146 ^b (37.9) ng/h
Km ([4]; Model A): 9.59 ± 4.63 µg/mL
Km ([4]; Model B): 385 ± 58 µg/mL
Vc/F ([5]; IV 10 mg/kg, mice (19 g)): 53.4 mL
AUC0−∞, fold change from the lowest IV dose ([5]; IV 50 mg/kg vs 10 mg/kg): 8.36 fold
CL, fold change from the lowest IV dose ([5]; IV 50 mg/kg vs 10 mg/kg): 0.50 fold
Cmax, fold change from the lowest IV dose ([5]; IV 50 mg/kg vs 10 mg/kg): 7.49 fold
Vss, fold change from the lowest IV dose ([5]; IV 50 mg/kg vs 10 mg/kg): 0.58 fold
t1/2, fold change from the lowest IV dose ([5]; IV 50 mg/kg vs 10 mg/kg): 0.89 fold
λz, fold change from the lowest IV dose ([5]; IV 50 mg/kg vs 10 mg/kg): 1.12 fold
Vc/F ([5]; IV 50 mg/kg, mice (19 g)): 31.0 mL
AUC0−∞, fold change from the lowest IV dose ([5]; IV 100 mg/kg vs 10 mg/kg): 17.5 fold
CL, fold change from the lowest IV dose ([5]; IV 100 mg/kg vs 10 mg/kg): 0.47 fold
Cmax, fold change from the lowest IV dose ([5]; IV 100 mg/kg vs 10 mg/kg): 13.6 fold
Vss, fold change from the lowest IV dose ([5]; IV 100 mg/kg vs 10 mg/kg): 0.65 fold
t1/2, fold change from the lowest IV dose ([5]; IV 100 mg/kg vs 10 mg/kg): 0.87 fold
λz, fold change from the lowest IV dose ([5]; IV 100 mg/kg vs 10 mg/kg): 1.16 fold
Vc/F ([5]; IV 100 mg/kg, mice (19 g)): 34.6 mL
AUC(0-inf) [5, 9]: 4940 ng·h/mL
Cmax [5, 9]: 4020 ng/mL
Vd [5, 9]: 0.0442 L
clearance [5, 9]: 0.773 mL/min
concentration at 24 h [5, 9]: 0.285 ng/mL
half-life [5, 9]: 2.91 h
k el [5, 9]: 6.61e-05 s⁻¹
AUC(0-inf) [5, 10]: 41300 ng·h/mL
Cmax [5, 10]: 30100 ng/mL
Vd [5, 10]: 0.0256 L
clearance [5, 10]: 0.383 mL/min
half-life [5, 10]: 2.6 h
k el [5, 10]: 7.39e-05 s⁻¹
AUC(0-inf) [5, 11]: 86400 ng·h/mL
Cmax [5, 11]: 54500 ng/mL
Vd [5, 11]: 0.0286 L
clearance [5, 11]: 0.367 mL/min
half-life [5, 11]: 2.51 h
k el [5, 11]: 7.64e-05 s⁻¹
bioavailability ([5]; female, BALB/c, mouse, plasma, oral, 100 mg/kg): 82.7%
AUC(0-inf) [5, 12]: 71400 ng·h/mL
Cmax [5, 12]: 30300 ng/mL
Tmax [5, 12]: 0.333 h
half-life [5, 12]: 4.46 h
k el [5, 12]: 4.33e-05 s⁻¹
CL/F ([5]; oral 100 mg/kg, mice (19 g)): 26.6 mL/h
Vc/F ([5]; oral 100 mg/kg, mice (19 g)): 171 mL
ka ([6]; Model C): 34.4 ± 4.80 (14.0) h^−1
kpt ([6]; Model C): 0.302 ± 0.074 (24.7) h^−1
ktp ([6]; Model C): 0.452 ± 0.041 (9.12) h^−1
Vp ([6]; Model C (full TMDD model), fixed): 2.04 ml and 2.04 (Fixed) ml
SMILES: Cc1[nH]nc(C(F)(F)F)c1Cc1sc2c(c1C(=O)N1C[C@](C)(O)CO1)c(=O)n(C)c(=O)n2C(C)C [AZD3965, 5-[(4S)-4-hydroxy-4-methyl-1,2-oxazolidine-2-carbonyl]-1-isopropyl-3-methyl-6-{[3-methyl-5-(trifluoromethyl)-2H-pyrazol-4-yl]methyl}thieno[2,3-d]pyrimidine-2,4-dione]
concentration in 4T1 tumor versus plasma [1]: 25.5 fold
duration of inhibition of L-lactate uptake [2]: up to 5 h
pre-incubation period for maximal inhibition of L-lactate uptake [2]: 5 min
Rtotal (total transporter concentration) ([3]; Model C): 54.8 ± 4.90 μg/ml and 54.8 ± 4.90 (8.92) μg/ml
activity against MCT2 [7]: some activity
Ki [8]: 1.6 nM
